The target in the test is T1, CKR-1 (Caenorhabditis elegans, UniProt P91487).
T1 sequence (P91487 1-421): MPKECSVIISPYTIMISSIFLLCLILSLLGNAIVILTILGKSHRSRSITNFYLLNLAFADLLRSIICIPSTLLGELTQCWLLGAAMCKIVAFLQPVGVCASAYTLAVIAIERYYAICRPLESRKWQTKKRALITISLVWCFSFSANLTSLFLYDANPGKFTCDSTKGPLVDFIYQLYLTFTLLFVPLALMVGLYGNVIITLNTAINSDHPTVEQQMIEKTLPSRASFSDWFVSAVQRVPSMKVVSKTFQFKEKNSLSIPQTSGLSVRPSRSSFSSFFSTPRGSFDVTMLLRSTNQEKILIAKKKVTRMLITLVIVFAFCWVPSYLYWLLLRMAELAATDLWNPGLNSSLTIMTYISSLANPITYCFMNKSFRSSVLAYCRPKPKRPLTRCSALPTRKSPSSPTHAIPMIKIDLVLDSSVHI
The class given is cell-based, C. elegans. A digest of the protocol: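 CKR-1 cDNA cloned into pGH19, and 50 ng sense cRNA injected per oocyte. Oocytes kept 2-3 days at 18°C in ND96. TEVC at -80 mV with 3 M KCl electrodes. Perfusion switched from ND96 to high-K+ bath (96 mM KCl, pH 7.3) to read […] Ca2+-gated Cl- currents evoked by synthetic peptide. Washout in high-K+, then ND96.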

No end group written: not given here.

The term EC50 denotes the concentration giving half of the maximal effect. Lower therefore signals higher potency in that assay. DYRPLQF-NH2 [NLP-12a]: the concentration for a half-maximal effect (EC50) worked out at 26.5 nM. Besides, the “EC50 of NLP-12a relative to NLP-18a” value (ratio of EC50 values, X. laevis oocytes expressing CKR-1) was “approximately twice that of NLP-18a”.

The values above are taken from PMC10952047 (iScience, 2024).
